Measured values reported in ChEMBL document CHEMBL5661979, “Pharmacological inhibition of BMK1 suppresses tumor growth through promyelocytic leukemia protein” (Cancer Cell, 2010).

What was measured:
[1] = Inhibition of PRKX/PRKY in human HeLa cells lysate at 50 uM pre incubated for 15 mins followed by ADP acyl phosphate probe addition and measured after 10 mins by LC-MS/MS analysis relative to control; details: 25 min, condition cancer
[2] = molecular target: Cyclin-dependent kinase 13 (Homo sapiens, UniProt Q14004); assay: Inhibition of CHED in human HeLa cells lysate at 2 uM pre incubated for 15 mins followed by ADP acyl phosphate probe addition and measured after 10 mins by LC-MS/MS analysis relative to control; assay type: subcellular; details: time 25.0 min
Procedure, shortened: (§1)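 KiNativ profiling in HeLa lysate (5 mg/mL total protein). Lysate incubated 15 min with inhibitor at 50, 10, 2, 0.8 or 0 μM. ATP or ADP acylphosphate probe then added (5 μM final) and reacted 10 min. Reaction stopped with urea and analysed by targeted MS, using up to four fragment ions per kinase peptide-probe conjugate. % inhibition taken against untreated lysate. Run in duplicate.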

[3] = molecular target: Serine/threonine-protein kinase 38 (Homo sapiens, UniProt Q15208); assay: Inhibition of NDR1 in human HeLa cells lysate at 2 uM pre incubated for 15 mins followed by ATP acyl phosphate probe addition and measured after 10 mins by LC-MS/MS analysis relative to control; assay type: subcellular; details: time 25.0 min
[4] = molecular target: Cyclin-dependent kinase 7 (Homo sapiens, UniProt P50613); assay: Inhibition of CDK7 in human HeLa cells lysate at 50 uM pre incubated for 15 mins followed by ATP acyl phosphate probe addition and measured after 10 mins by LC-MS/MS analysis relative to control; assay type: subcellular; details: time 25.0 min; procedure, shortened: as §1
Chain of Cyclin-dependent kinase 7 (P50613 whole entry): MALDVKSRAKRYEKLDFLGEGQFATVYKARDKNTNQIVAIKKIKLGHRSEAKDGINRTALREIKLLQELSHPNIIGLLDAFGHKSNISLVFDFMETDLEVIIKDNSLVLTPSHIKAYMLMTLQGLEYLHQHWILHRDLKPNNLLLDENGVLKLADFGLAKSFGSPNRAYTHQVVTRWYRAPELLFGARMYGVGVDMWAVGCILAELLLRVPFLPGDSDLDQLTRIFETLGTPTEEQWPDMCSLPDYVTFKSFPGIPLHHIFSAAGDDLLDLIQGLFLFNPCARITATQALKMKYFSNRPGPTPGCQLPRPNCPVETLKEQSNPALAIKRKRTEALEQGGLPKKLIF

Activated CDC42 kinase 1 = Activated CDC42 kinase 1 (Homo sapiens, UniProt Q07912); assay: Inhibition of TNK2 (unknown origin) assessed as remaining activity at 10 uM by ATP-competition binding assay relative to control
Chain of Activated CDC42 kinase 1 (Q07912 whole entry, looked up): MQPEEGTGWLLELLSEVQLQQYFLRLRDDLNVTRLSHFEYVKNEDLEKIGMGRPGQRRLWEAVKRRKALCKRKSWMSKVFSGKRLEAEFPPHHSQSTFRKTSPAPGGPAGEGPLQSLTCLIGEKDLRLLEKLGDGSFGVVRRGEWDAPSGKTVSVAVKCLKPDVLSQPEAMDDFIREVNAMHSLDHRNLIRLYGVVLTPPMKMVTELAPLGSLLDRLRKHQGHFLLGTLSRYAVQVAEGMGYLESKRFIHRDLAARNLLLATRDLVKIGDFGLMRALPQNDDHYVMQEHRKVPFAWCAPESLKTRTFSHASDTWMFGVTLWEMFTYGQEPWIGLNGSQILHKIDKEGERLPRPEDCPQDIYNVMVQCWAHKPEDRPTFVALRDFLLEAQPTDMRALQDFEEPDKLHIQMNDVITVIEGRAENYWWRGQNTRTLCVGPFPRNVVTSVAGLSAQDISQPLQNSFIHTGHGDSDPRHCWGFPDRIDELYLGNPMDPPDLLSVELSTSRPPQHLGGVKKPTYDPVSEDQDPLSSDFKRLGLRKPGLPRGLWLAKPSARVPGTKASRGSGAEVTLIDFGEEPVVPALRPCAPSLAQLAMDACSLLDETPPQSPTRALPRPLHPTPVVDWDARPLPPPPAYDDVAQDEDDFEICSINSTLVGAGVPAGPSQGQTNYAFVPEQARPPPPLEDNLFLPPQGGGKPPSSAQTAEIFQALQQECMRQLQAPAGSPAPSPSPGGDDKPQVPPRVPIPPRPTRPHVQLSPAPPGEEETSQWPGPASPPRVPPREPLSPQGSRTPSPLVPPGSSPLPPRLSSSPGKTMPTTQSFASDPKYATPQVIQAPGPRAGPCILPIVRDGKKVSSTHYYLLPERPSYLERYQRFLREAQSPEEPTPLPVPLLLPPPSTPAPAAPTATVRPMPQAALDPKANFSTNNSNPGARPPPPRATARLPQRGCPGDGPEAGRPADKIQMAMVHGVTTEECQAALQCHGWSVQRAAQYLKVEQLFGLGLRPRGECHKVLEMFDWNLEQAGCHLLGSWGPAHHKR

[5] = molecular target: Serine/threonine-protein kinase Nek3 (Homo sapiens, UniProt P51956); assay: Inhibition of NEK3 in human HeLa cells lysate pre incubated for 15 mins followed by ADP acyl phosphate probe addition and measured after 10 mins by LC-MS/MS analysis; assay type: subcellular
Chain of Serine/threonine-protein kinase Nek3 (P51956 whole entry): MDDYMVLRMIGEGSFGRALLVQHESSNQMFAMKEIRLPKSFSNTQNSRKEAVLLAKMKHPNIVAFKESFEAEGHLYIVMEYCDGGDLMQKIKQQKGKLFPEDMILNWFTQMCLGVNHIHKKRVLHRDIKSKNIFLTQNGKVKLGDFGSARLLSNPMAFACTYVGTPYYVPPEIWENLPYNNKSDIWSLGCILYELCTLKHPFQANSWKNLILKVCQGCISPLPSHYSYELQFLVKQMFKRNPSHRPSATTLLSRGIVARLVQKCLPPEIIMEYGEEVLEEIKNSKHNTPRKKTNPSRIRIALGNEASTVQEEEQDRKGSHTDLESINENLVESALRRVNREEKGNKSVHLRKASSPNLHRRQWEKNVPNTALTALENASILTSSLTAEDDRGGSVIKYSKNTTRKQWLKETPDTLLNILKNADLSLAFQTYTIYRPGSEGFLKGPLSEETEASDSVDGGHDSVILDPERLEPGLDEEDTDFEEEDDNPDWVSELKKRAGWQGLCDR

[6] = molecular target: Peripheral plasma membrane protein CASK (Homo sapiens) (UniProt O14936); assay: Inhibition of CASK in human HeLa cells lysate at 10 uM pre incubated for 15 mins followed by ADP acyl phosphate probe addition and measured after 10 mins by LC-MS/MS analysis relative to control; assay type: subcellular; details: time 25.0 min; procedure, shortened: as §1
Chain of Peripheral plasma membrane protein CASK (Homo sapiens) (O14936 whole entry): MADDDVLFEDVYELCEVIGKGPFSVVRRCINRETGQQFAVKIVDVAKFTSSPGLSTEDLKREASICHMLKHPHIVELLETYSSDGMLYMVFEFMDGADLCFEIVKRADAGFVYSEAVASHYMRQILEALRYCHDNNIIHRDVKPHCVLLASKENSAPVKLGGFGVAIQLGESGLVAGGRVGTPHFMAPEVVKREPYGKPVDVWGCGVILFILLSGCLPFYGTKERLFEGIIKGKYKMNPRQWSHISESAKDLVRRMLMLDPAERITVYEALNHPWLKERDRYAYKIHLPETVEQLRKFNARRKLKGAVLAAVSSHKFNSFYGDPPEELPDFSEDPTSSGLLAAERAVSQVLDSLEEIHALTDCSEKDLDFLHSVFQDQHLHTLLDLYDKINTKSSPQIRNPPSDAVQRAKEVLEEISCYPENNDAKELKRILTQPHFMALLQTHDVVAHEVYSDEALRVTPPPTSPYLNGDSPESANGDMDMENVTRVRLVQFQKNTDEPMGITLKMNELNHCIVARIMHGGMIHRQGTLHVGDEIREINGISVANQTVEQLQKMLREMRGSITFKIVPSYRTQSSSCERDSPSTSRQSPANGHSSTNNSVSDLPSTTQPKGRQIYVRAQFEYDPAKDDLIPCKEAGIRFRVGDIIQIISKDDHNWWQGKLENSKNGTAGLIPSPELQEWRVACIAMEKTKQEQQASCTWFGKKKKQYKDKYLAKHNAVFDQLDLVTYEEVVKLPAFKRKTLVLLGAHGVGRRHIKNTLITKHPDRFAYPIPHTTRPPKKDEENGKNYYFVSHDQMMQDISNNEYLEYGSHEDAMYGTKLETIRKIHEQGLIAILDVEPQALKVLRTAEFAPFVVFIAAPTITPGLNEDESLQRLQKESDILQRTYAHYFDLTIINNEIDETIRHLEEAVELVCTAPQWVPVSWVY

[7] = molecular target: T1, Phosphatidylinositol 5-phosphate 4-kinase type-2 alpha (Homo sapiens) (UniProt P48426); assay: Inhibition of PIP5K2A in human HeLa cells lysate at 2 uM pre incubated for 15 mins followed by ATP acyl phosphate probe addition and measured after 10 mins by LC-MS/MS analysis relative to control; assay type: subcellular; details: time 25.0 min
T1 sequence (whole entry): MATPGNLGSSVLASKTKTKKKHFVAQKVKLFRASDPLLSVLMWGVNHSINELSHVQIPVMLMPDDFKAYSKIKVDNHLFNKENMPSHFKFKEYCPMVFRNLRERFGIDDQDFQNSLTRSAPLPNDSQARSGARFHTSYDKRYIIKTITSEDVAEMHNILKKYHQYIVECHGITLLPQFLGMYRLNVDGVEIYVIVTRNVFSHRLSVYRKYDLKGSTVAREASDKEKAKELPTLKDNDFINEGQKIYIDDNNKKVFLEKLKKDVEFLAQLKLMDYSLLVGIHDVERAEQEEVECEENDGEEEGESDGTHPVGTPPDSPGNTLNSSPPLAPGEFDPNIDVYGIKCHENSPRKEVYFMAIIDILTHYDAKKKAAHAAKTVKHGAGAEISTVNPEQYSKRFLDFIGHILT

[8] = molecular target: T2, Scaffold protein ILK (Homo sapiens) (UniProt Q13418); assay: Inhibition of ILK in human HeLa cells lysate at 10 uM pre incubated for 15 mins followed by ATP acyl phosphate probe addition and measured after 10 mins by LC-MS/MS analysis relative to control; assay type: subcellular; details: time 25.0 min
T2 sequence (whole entry): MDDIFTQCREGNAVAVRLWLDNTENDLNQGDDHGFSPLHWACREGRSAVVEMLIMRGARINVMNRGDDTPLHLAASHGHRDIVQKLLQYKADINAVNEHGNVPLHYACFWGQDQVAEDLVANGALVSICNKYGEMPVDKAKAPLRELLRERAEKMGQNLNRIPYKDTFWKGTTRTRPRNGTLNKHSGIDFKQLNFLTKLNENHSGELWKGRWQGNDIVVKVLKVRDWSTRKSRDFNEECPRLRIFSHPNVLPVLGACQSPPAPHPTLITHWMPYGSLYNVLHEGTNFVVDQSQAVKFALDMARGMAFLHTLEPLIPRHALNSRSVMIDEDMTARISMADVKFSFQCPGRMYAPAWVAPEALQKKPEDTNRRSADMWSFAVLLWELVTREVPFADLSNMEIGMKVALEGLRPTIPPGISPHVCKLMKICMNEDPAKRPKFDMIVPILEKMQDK

[9] = molecular target: STE20-like serine/threonine-protein kinase (Homo sapiens, UniProt Q9H2G2); assay: Inhibition of SLK in human HeLa cells lysate at 50 uM pre incubated for 15 mins followed by ADP acyl phosphate probe addition and measured after 10 mins by LC-MS/MS analysis relative to control; assay type: subcellular; details: time 25.0 min
Chain of STE20-like serine/threonine-protein kinase (Q9H2G2 whole entry, looked up): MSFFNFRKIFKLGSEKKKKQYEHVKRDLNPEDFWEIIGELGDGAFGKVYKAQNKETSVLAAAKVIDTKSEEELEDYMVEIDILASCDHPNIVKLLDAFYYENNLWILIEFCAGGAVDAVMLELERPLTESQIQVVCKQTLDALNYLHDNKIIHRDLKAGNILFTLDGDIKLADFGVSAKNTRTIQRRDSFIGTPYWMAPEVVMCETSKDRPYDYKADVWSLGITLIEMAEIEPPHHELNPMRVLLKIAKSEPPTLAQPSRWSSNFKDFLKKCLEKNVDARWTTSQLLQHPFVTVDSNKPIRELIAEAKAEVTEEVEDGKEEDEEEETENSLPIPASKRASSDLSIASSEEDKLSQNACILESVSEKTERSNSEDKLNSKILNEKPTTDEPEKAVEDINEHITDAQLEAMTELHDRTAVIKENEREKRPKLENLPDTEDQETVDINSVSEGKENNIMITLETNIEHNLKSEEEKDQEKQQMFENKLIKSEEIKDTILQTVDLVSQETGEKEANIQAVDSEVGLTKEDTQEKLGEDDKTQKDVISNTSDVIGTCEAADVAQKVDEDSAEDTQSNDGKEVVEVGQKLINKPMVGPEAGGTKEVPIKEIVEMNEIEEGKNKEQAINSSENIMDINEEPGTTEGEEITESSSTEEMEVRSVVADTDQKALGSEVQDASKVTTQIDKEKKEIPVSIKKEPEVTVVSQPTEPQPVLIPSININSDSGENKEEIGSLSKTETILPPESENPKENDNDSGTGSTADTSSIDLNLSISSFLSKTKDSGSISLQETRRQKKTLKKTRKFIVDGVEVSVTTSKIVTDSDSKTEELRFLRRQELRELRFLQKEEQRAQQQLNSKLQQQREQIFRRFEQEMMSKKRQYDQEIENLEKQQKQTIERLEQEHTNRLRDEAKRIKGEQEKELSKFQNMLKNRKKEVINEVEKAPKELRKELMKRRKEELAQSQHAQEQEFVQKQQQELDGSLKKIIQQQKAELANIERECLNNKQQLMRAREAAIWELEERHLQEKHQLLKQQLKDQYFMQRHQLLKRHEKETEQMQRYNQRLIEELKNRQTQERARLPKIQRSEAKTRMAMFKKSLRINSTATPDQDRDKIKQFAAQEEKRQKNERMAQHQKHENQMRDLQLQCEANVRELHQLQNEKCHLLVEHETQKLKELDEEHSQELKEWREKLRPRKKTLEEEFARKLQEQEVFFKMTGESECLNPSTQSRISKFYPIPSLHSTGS

AMPK alpha1/alpha2 = AMPK alpha1/alpha2 (Homo sapiens, UniProt P54646+Q13131); assay: Inhibition of AMPKalpha1/2 in human HeLa cells lysate pre incubated for 15 mins followed by ADP acyl phosphate probe addition and measured after 10 mins by LC-MS/MS analysis; assay type: subcellular
Procedure, shortened: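 HeLa cell lysates (5 mg/mL total protein) were preincubated with inhibitor at 0, 0.8, 2, 10 or 50 μM for 15 min. ATP or ADP acylphosphate probe was then added (5 μM final) for 10 min, and reactions were stopped with urea. Up to four fragment ions per kinase probe-peptide were quantified by targeted MS. % inhibition was taken relative to untreated lysate. Run in duplicate.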

[10] = molecular target: Epidermal growth factor receptor (Homo sapiens, UniProt P00533); assay: Inhibition of EGFR in human HeLa cells lysate at 50 uM pre incubated for 15 mins followed by ADP acyl phosphate probe addition and measured after 10 mins by LC-MS/MS analysis relative to control; assay type: subcellular; details: time 25.0 min
[11] = molecular target: Cyclin-dependent kinase 2 (Homo sapiens, UniProt P24941); assay: Inhibition of CDK2 K2 site in human HeLa cells lysate at 10 uM pre incubated for 15 mins followed by ADP acyl phosphate probe addition and measured after 10 mins by LC-MS/MS analysis relative to control; assay type: subcellular; details: time 25.0 min; procedure, shortened: as §1
[12] = molecular target: Serine/threonine-protein kinase 16 (Homo sapiens, UniProt O75716); assay: Inhibition of MPSK1 in human HeLa cells lysate pre incubated for 15 mins followed by ATP acyl phosphate probe addition and measured after 10 mins by LC-MS/MS analysis; assay type: subcellular
Chain of Serine/threonine-protein kinase 16 (O75716 whole entry): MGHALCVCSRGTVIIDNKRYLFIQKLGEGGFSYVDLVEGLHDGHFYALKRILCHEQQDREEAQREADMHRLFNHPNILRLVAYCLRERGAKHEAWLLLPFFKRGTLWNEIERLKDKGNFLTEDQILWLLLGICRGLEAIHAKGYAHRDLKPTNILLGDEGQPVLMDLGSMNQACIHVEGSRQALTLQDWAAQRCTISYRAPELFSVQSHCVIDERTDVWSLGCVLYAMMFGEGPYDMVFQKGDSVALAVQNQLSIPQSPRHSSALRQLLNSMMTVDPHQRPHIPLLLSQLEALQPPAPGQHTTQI

[13] = molecular target: Serine/threonine-protein kinase PLK1 (Homo sapiens, UniProt P53350); assay: Inhibition of PLK1 in human HeLa cells lysate at 2 uM pre incubated for 15 mins followed by ADP acyl phosphate probe addition and measured after 10 mins by LC-MS/MS analysis relative to control; assay type: subcellular; details: time 25.0 min
Chain of Serine/threonine-protein kinase PLK1 (P53350 whole entry): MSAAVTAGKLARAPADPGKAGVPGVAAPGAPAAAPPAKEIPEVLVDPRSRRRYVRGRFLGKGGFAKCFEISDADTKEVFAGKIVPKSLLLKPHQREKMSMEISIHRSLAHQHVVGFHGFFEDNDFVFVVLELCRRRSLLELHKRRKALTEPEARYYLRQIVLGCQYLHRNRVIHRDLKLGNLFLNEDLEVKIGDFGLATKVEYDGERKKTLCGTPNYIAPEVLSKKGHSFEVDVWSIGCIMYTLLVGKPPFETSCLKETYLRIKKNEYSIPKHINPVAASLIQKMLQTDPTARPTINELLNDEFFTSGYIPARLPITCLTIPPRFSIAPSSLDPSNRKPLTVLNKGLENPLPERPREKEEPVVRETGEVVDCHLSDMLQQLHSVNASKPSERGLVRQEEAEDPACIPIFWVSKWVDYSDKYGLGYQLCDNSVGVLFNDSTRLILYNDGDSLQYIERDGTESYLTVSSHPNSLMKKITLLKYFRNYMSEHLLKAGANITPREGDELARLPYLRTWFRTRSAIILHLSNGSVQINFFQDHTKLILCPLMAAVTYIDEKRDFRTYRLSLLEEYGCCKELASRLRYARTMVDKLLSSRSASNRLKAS

[14] = molecular target: Serine/threonine-protein kinase/endoribonuclease IRE1 (Homo sapiens, UniProt O75460); assay: Inhibition of IRE1 in human HeLa cells lysate at 10 uM pre incubated for 15 mins followed by ADP acyl phosphate probe addition and measured after 10 mins by LC-MS/MS analysis relative to control; assay type: subcellular; details: time 25.0 min

With `CCOc1cc(N2CCC(O)CC2)ccc1Nc1ncc2c(n1)N(C)c1ccccc1C(=O)N2C` the inhibition at 50 µM [1] was -27.3%, the inhibition [2] was 28.1% and the inhibition [3] was -4.3%. For the same compound, the inhibition [4] was -0.5%, the Activity (Activated CDC42 kinase 1) was 17% and the IC50 [5] was > 50 µM. The inhibition [6] was -8.1%, the inhibition [7] was -4.6% and the inhibition [8] was 13.3%. The inhibition [9] was 20.9%, the IC50 (AMPK alpha1/alpha2) was > 50 µM and the inhibition [10] was 5.9%. For the same compound, the inhibition [11] was -7.5%, the IC50 [12] was > 50 µM and the inhibition [13] was 0%. For the same compound, the inhibition [14] was 15.6%.
